Active and inactive are the calls of the source. The rule behind the calls is not given here.
Key:
Type in all cases: functional, organism-based
Enterovirus [1] = experiment: Antiviral activity against Rhinovirus 13 infected in human KB cells assessed as inhibition of virus-induced cytopathic effect after 72 hrs by microscopic analysis relative to control
In short: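 KB (human nasopharyngeal carcinoma) monolayers, 19-24 h old, were infected with 320 CCID50 of virus. Compound was added within 15 min at one-half-log dilutions from 1000 to 1 µg/mL. After 72 h at 37 °C, CPE and cytotoxicity were scored microscopically (0-4). The virus rating sums the control-minus-treated CPE scores over all levels, halving any level showing partial toxicity.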

Enterovirus [2] = experiment: Antiviral activity against Rhinovirus 8 infected in human KB cells assessed as inhibition of virus-induced cytopathic effect after 72 hrs by microscopic analysis relative to control
Enterovirus [3] = experiment: Antiviral activity against Rhinovirus 2 infected in human KB cells assessed as inhibition of virus-induced cytopathic effect after 72 hrs by microscopic analysis relative to control
Enterovirus [4] = experiment: Antiviral activity against Rhinovirus 1A infected in human KB cells assessed as inhibition of virus-induced cytopathic effect after 72 hrs by microscopic analysis relative to control
Enterovirus [5] = experiment: Antiviral activity against Rhinovirus 30 infected in human KB cells assessed as inhibition of virus-induced cytopathic effect after 72 hrs by microscopic analysis relative to control

O=c1[nH]c(=O)n2ccnc2[nH]1
inhibition (Enterovirus [1]): inactive

NC(=O)c1ncn([C@@H]2O[C@H](CO)[C@@H](O)[C@H]2O)n1
inhibition (Enterovirus [2]): Active | inhibition (Enterovirus [3]): Active | inhibition (Enterovirus [4]): Active | inhibition (Enterovirus [1]): Active | inhibition (Enterovirus [5]): Active

Nc1nc(=O)n2ccn([C@@H]3O[C@H](COC(=O)c4ccccc4)[C@@H](OC(=O)c4ccccc4)[C@H]3OC(=O)c3ccccc3)c2n1
inhibition (Enterovirus [1]): inactive

Nc1nc(=O)n2ccn([C@@H]3O[C@H](COP(=O)(O)O)[C@@H](O)[C@H]3O)c2n1
inhibition (Enterovirus [2]): inactive | inhibition (Enterovirus [3]): Active | inhibition (Enterovirus [4]): inactive | inhibition (Enterovirus [1]): inactive | inhibition (Enterovirus [5]): inactive

O=c1nc2n([C@@H]3O[C@H](CO)[C@@H](O)[C@H]3O)ccn2c(=O)[nH]1
inhibition (Enterovirus [1]): inactive

Nc1nc(=O)n2cc[nH]c2n1
inhibition (Enterovirus [2]): Active | inhibition (Enterovirus [3]): Active | inhibition (Enterovirus [4]): Active | inhibition (Enterovirus [1]): Active | inhibition (Enterovirus [5]): Active

Nc1nc(=O)n2ccn([C@@H]3O[C@H](CO)[C@@H](O)[C@H]3O)c2n1
inhibition (Enterovirus [2]): inactive | inhibition (Enterovirus [3]): Active | inhibition (Enterovirus [4]): Active | inhibition (Enterovirus [1]): inactive | inhibition (Enterovirus [5]): inactive
